The subject of assay [1] is D-alanine--D-alanine ligase (Enterococcus faecalis). In words: ATP dependent inhibition of D-alanine--D-alanine ligase after 4 hours at 10 uM concentration.
In assay [2] the test system is Klebsiella pneumoniae. In words: Minimum inhibitory concentration required for growth inhibition of Klebsiella pneumoniae 4005.
Assay [3] relates to Enterococcus faecalis. The assay can be described thus: Minimum inhibitory concentration required for growth inhibition of Streptococcus faecalis 2864.
Assay [4] relates to Serratia marcescens. The assay can be described thus: Minimum inhibitory concentration required for growth inhibition of Serratia marcescens 2840.
Assay [5] relates to D-alanine--D-alanine ligase (Enterococcus faecalis). In words: ATP dependent inhibition of D-alanine--D-alanine ligase after 24 hours at 10 uM concentration.
The subject of assay [6] is Enterobacter cloacae. The assay can be described thus: Minimum inhibitory concentration required for growth inhibition of cloacae 2647.
In assay [7] the test system is Pseudomonas aeruginosa. The assay can be described thus: Minimum inhibitory concentration required for growth inhibition of Pseudomonas aeruginosa 4279.
Assay [8] has as its system Escherichia coli. The assay can be described thus: Minimum inhibitory concentration required for growth inhibition of Escherichia coli DC2 4353.
Assay [9] deals with Staphylococcus aureus. The assay can be described thus: Minimum inhibitory concentration required for growth inhibition of Staphylococcus aureus 2865.
Assay [10] relates to Proteus vulgaris. In words: Minimum inhibitory concentration required for growth inhibition of proteus vulgaris 2829.
In assay [11] the test system is Escherichia coli. In words: Minimum inhibitory concentration required for growth inhibition of Escherichia coli 2891.
The test system of assay [12] is Salmonella typhimurium. In words: Minimum inhibitory concentration required for growth inhibition of Salmonella Typhimurium 3860. Particulars: Salmonella enterica subsp. enterica serovar Typhimurium.
The subject of assay [13] is Escherichia coli. In words: Minimum inhibitory concentration required for inhibition of D-alanyl-D-alanine ligase from Escherichia coli Tem 2+ 4351 in the presence of F-D-Ala ug/mL. It counts as functional.
For assay [14], the system named is Enterococcus faecalis. The assay can be described thus: Minimum inhibitory concentration required for inhibition of D-alanyl-D-alanine ligase from Streptococcus faecalis 2864 in the presence of F-D-Ala ug/mL. It counts as functional.
In assay [15] the test system is Enterococcus faecalis. The assay can be described thus: Minimum inhibitory concentration required for inhibition of D-alanyl-D-alanine ligase from Streptococcus faecalis 2864. It counts as functional. In outline: (§1)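 Organisms were mostly subcultured from agar into trypticase soy broth, 35 °C for 20 h; Pseudomonas was shaken at 250 rpm. MIC was the lowest concentration giving no visible growth or fewer than five colonies per spot.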

Assay [16] deals with Escherichia coli. In words: Minimum inhibitory concentration required for inhibition of D-alanyl-D-alanine ligase from Escherichia coli Tem 2+ 4351. It counts as functional. In outline:
as §1

The test system of assay [17] is Pseudomonas aeruginosa. The assay can be described thus: Minimum inhibitory concentration required for inhibition of D-alanyl-D-alanine ligase from Pseudomonas aeruginosa 4279. It counts as functional. In outline: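 Inocula were subcultured from agar into trypticase soy broth and grown at 35 °C for 20 h, with the Pseudomonas strain shaken at 250 rpm. MIC was taken as the lowest concentration giving no visible growth or fewer than five colonies per inoculation spot.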

The test system of assay [18] is Pseudomonas aeruginosa. The assay can be described thus: Minimum inhibitory concentration required for inhibition of D-alanyl-D-alanine ligase from Pseudomonas aeruginosa 4279 in the presence of F-D-Ala ug/mL. It counts as functional.
Assay [19] has as its system Klebsiella pneumoniae. The assay can be described thus: Minimum inhibitory concentration required for inhibition of D-alanyl-D-alanine ligase from Klebsiella pneumoniae 4005. It counts as functional. The gist of the method:
as §1

Assay [20] relates to Klebsiella pneumoniae. The assay can be described thus: The inhibition of D-alanyl-D-alanine ligase from Klebsiella pneumoniae 4005 in the presence of F-D-Ala ug/mL. It counts as functional.
In assay [21] the test system is Escherichia coli. In words: Minimum inhibitory concentration required for inhibition of D-alanyl-D-alanine ligase from Escherichia coli 2891. It counts as functional. The gist of the method: as §1
Assay [22] deals with Staphylococcus aureus. In words: Minimum inhibitory concentration required for inhibition of D-alanyl-D-alanine ligase from Staphylococcus aureus 2865. It counts as functional. In outline:
as §1

Assay [23] deals with Escherichia coli. In words: Minimum inhibitory concentration required for inhibition of D-alanyl-D-alanine ligase from Escherichia coli DC2 4353. It counts as functional. In outline:
as §1

Assay [24] concerns Proteus vulgaris. In words: Minimum inhibitory concentration required for inhibition of D-alanyl-D-alanine ligase from proteus vulgaris 2829. It counts as functional. The gist of the method: as §1
Assay [25] concerns Salmonella typhimurium. The assay can be described thus: Minimum inhibitory concentration required for inhibition of D-alanyl-D-alanine ligase from Salmonella Typhimurium 3860. It counts as functional, Salmonella enterica subsp. enterica serovar Typhimurium. Particulars: Salmonella enterica. The gist of the method:
as §1

In assay [26] the test system is Enterobacter cloacae. In words: Minimum inhibitory concentration required for inhibition of D-alanyl-D-alanine ligase from cloacae 2647. It counts as functional. In outline:
as §1

Assay [27] has as its system Serratia marcescens. In words: Minimum inhibitory concentration required for inhibition of D-alanyl-D-alanine ligase from Serratia marcescens 2840. It counts as functional. In outline:
as §1

Each structure is given as a SMILES string. ≈ marks a conversion by molar mass, not a printed value.

For orientation: inhibition means the change of the read-out against control, counted positive when it falls. Read a high inhibition as strong suppression. Consider `CSC(CP(=O)(O)C(C)N)C(=O)O` (centres undefined), for which the inhibition in assay [1] and in assay [5] was 96% throughout. Moreover, the MIC came to 128 µg/mL (≈ 563 µM) with Klebsiella pneumoniae [2]; 4 µg/mL (≈ 17.6 µM) with Enterococcus faecalis [3]; 256 µg/mL (≈ 1130 µM) in the assay on Serratia marcescens [4]; 128 µg/mL (≈ 563 µM) in the assay with Enterobacter cloacae [6]; 64 µg/mL (≈ 282 µM) against Pseudomonas aeruginosa [7]; 64 µg/mL (≈ 282 µM) against Escherichia coli [8]. Also, the MIC against Staphylococcus aureus [9] was above 256 µg/mL; with Proteus vulgaris [10] it was 4 µg/mL (≈ 17.6 µM).
With `CCC(CP(=O)(O)C(C)N)C(=O)O` (centres undefined), the MIC in the assay on Enterococcus faecalis [3] was 2 µg/mL (≈ 9.56 µM); in the assay with Serratia marcescens [4] it was above 256 µg/mL; in the assay on Enterobacter cloacae [6], 256 µg/mL (≈ 1220 µM); against Escherichia coli [11] it was 256 µg/mL (≈ 1220 µM); against Escherichia coli [8], 8 µg/mL (≈ 38.2 µM); in the assay on Staphylococcus aureus [9], above 256 µg/mL. Besides, the MIC is 128 µg/mL (≈ 612 µM) in the assay on Proteus vulgaris [10] and above 256 µg/mL against Salmonella typhimurium [12].
As to `C[C@@H](CP(=O)(O)[C@@H](C)N)C(=O)O`, the MIC in the assay on Escherichia coli [13] turned out to be 128 µg/mL; in the assay on Enterococcus faecalis [14], 8 µg/mL; in the assay with Enterococcus faecalis [15], 128 µg/mL (≈ 656 µM); against Escherichia coli [16], 128 µg/mL (≈ 656 µM); against Pseudomonas aeruginosa [17], 128 µg/mL (≈ 656 µM); in the assay on Pseudomonas aeruginosa [18], 128 µg/mL. Moreover, the MIC with Klebsiella pneumoniae [19] was 128 µg/mL (≈ 656 µM); in the assay with Klebsiella pneumoniae [20] it was 128 µg/mL.
As for `CCCCCCCC(CP(=O)(O)[C@@H](C)N)C(=O)O` (some centres undefined), the inhibition in [1] is 75%; in assay [5] it was 53%. For the same compound, the MIC in the assay on Escherichia coli [21] was found to be 128 µg/mL (≈ 458 µM); with Staphylococcus aureus [22] it was 128 µg/mL (≈ 458 µM); in the assay on Escherichia coli [23] it was 32 µg/mL (≈ 115 µM); against Enterococcus faecalis [15], 64 µg/mL (≈ 229 µM); against Proteus vulgaris [24], 128 µg/mL (≈ 458 µM); against Escherichia coli [16] it was 128 µg/mL (≈ 458 µM). Further, the MIC in the assay on Salmonella typhimurium [25] is 128 µg/mL (≈ 458 µM); against Pseudomonas aeruginosa [17], above 256 µg/mL; with Enterobacter cloacae [26], 256 µg/mL (≈ 917 µM); in the assay on Klebsiella pneumoniae [19] it was 64 µg/mL (≈ 229 µM); against Serratia marcescens [27] it was above 256 µg/mL.
Take `CC(N)P(=O)(O)CC(CCCc1ccccc1)C(=O)O` (centres undefined): the MIC against Klebsiella pneumoniae [2] was 256 µg/mL (≈ 855 µM); in the assay on Enterococcus faecalis [3], 256 µg/mL (≈ 855 µM); with Serratia marcescens [4], above 256 µg/mL; against Enterobacter cloacae [6] it was above 256 µg/mL; against Escherichia coli [11] it was 128 µg/mL (≈ 428 µM); in the assay with Pseudomonas aeruginosa [7], above 256 µg/mL. Besides, the MIC is 128 µg/mL (≈ 428 µM) against Escherichia coli [8], 256 µg/mL (≈ 855 µM) against Staphylococcus aureus [9], above 256 µg/mL with Proteus vulgaris [10] and 128 µg/mL (≈ 428 µM) in the assay with Salmonella typhimurium [12].

Values taken from ChEMBL document CHEMBL1124203, “Phosphinic acid inhibitors of D-alanyl-D-alanine ligase” (J Med Chem, 1988).
